Assay results gathered from unrelated publications.
Protocols differ between the studies behind these lines.
Target: Maternal embryonic leucine zipper kinase (MELK, Homo sapiens, UniProt Q14680)

C[C@H](NC(=O)c1cnc2n1[C@](C)(Cc1ccc(C#N)cc1)C(=O)N2c1cc(Cl)c(F)c(Cl)c1)C(=O)NC1(c2ccccn2)CC1  remaining binding (cell-free assay, competition with immobilised ligand; 1 µM): 86%
N#CCCc1ccc2c(c1)-c1[nH]c3ccc([N+](=O)[O-])cc3c1CC(=O)N2  remaining signal (cell-free assay; 0.5 µM): 88.6%
CCCS(=O)(=O)Nc1ccc(F)c(C(=O)c2c[nH]c3ncc(-c4ccc(Cl)cc4)cc23)c1F  inhibition (enzyme activity, inhibitor; 1 µM): < 10%
COc1cc2ncnc(Nc3ccc(Oc4ccccc4)c(C)c3C)c2cc1OC  inhibition (enzyme activity, inhibitor; 1 µM): 10%
CNC(=O)c1cc(Oc2ccc(NC(=O)Nc3ccc(Cl)c(C(F)(F)F)c3)cc2)ccn1  inhibition (enzyme activity, inhibitor; 10 µM): 13%
COc1cc2ncnc(Nc3ccc(F)c(Cl)c3)c2cc1OCCCN1CCOCC1  remaining signal (cell-free assay; 0.5 µM): 77.7%
N#Cc1ccc(Nc2ccc3[nH]c(=O)[nH]c3c2)c(Cl)c1  remaining binding (cell-free assay, competition with immobilised ligand; 1 µM): 95%
CC/C(=N\NC(=O)NCc1cccc(O)c1)c1ccc(O)c(C)c1O  inhibition (enzyme activity, inhibitor; 0.1 µM): 0.7%
CN(C)CC#Cc1ccc(OCCCc2sc(N3CCc4cccc(C(=O)Nc5nc6ccccc6s5)c4C3)nc2C(=O)O)c(F)c1  remaining binding (cell-free assay, competition with immobilised ligand; 1 µM): 78%
CCN(CC)c1ccc(C2=NNC(=O)CC2C)cc1[N+](=O)[O-] (centres unmarked)  remaining activity (enzyme activity, inhibitor; 10 µM): 92%
CCC(=O)N[C@H]1CC[C@@H](C(=O)N(C)c2ccc(-c3nc4ccccc4o3)cc2)C1  remaining binding (cell-free assay, competition with immobilised ligand; 1 µM): 94%
CC(C)(C)c1nc(-c2cccc(NS(=O)(=O)c3c(F)cccc3F)c2F)c(-c2ccnc(N)n2)s1  remaining activity (enzyme activity, inhibitor, radiometric; 1 µM): 27%
COc1cc2c(Nc3ccc(Br)cc3F)ncnc2cc1OCC1CCN(C)CC1  remaining signal (cell-free assay; 0.5 µM): 94.4%
O=C(Nc1cnn(-c2csc(C(=O)NC3COC3)c2)c1)Nc1ccccc1Cl  remaining activity (enzyme activity, inhibitor; 5 µM): 48.7%
Oc1cccc(-c2nc(N3CCOCC3)c3oc4ncccc4c3n2)c1  remaining activity (enzyme activity, inhibitor; 10 µM): 104%
Nc1nc(NC2CCCCC2)sc1C(=O)c1ccccc1  remaining activity (enzyme activity, inhibitor; 10 µM): 70%
C[C@H](c1ccnc(Nc2nc3ccc(-c4cc(N(C)C)ncn4)cc3[nH]2)c1)N1CCN(C(=O)CC(F)(F)F)CC1  remaining binding (cell-free assay, competition with immobilised ligand; 0.1 µM): 100%
COc1cc(Nc2cnc(C#N)c(O[C@H](C)CN(C)C)n2)ncc1-c1cnn(C)c1  remaining activity (enzyme activity, inhibitor, radiometric; 1 µM): 109%
CC(C)(C)C(=O)c1sc(NC2CCCCC2)nc1N  remaining activity (enzyme activity, inhibitor; 10 µM): 89%
FC(F)(F)Oc1cccc(-c2cnc3ccc(-c4ccncc4)nn23)c1  activity vs control (enzyme activity, inhibitor, radiometric; 1 µM): 84%
CN1CC(Oc2cnc(C#N)cc2-c2ccn3nc(NC(=O)C4CC4)cc3c2)C1  inhibition (enzyme activity, inhibitor; 1 µM): 10%
COc1ccc(COc2ccc(Cc3cnc(N)nc3N)cc2OC)cc1  remaining signal (cell-free assay; 0.5 µM): 102%
CO[C@@H](C)c1c(Nc2ccc([C@@H](N(C)C(=O)C3CCS(=O)(=O)CC3)C(F)(F)F)cc2)cnc2cc(Cl)nn12  remaining binding (cell-free assay, competition with immobilised ligand; 1 µM): 52%
Cc1cnc(NC2CCOCC2)nc1-n1cnc(C(=O)NC(CN)c2cc(F)cc(Cl)c2)c1 (centres unmarked)  remaining activity (enzyme activity, inhibitor, radiometric; 1 µM): 49%
Cc1noc([C@H]2C[C@@H](c3ccc(C(F)(F)F)cc3)CN(C(=O)N3CCS(=O)(=O)C3)C2)n1  remaining binding (cell-free assay, competition with immobilised ligand; 1 µM): 100%
CCN1CCN(Cc2ccc(NC(=O)c3ccc(C)c(/C=C/c4cnc5[nH]ccc5c4OC)c3)cc2C(F)(F)F)CC1  inhibition (target engagement in cells, inhibitor, chemoproteomics; A-375; 50 nM): -10.4%
C[C@@H](c1cccc(C#N)c1)n1cc(Cl)cc(C(N)=O)c1=N  remaining binding (cell-free assay, competition with immobilised ligand; 1 µM): 78%
Cc1ccc(Nc2nccc(N(C)c3ccc4c(C)n(C)nc4c3)n2)cc1S(N)(=O)=O  inhibition (enzyme activity, inhibitor; 10 µM): 16%
O=[N+]([O-])c1cccc2[nH]c(CNc3nc(N4CCOCC4)nc4c3ncn4-c3ccsc3)nc12  binding vs control (binding, competition with immobilised ligand; 10 µM): 47%
Nc1ncnc2occ(-c3ccc(NC(=O)Nc4cc(C(F)(F)F)ccc4F)cc3)c12  remaining signal (cell-free assay, inhibitor; 20 µM): 8.1%
Clc1ccc(Nc2nnc(Cc3ccncc3)c3ccccc23)cc1  remaining signal (cell-free assay; 0.5 µM): 83.7%
CCN(CC)CCNC(=O)c1c(C)[nH]c(/C=C2\C(=O)Nc3ccc(F)cc32)c1C  inhibition (enzyme activity, inhibitor; 0.3 µM): 53%
